How the values were obtained:
[1] = Inhibition of LPS-induced AP1 transcriptional activation expressed in mouse RAW264.7 cells assessed as AP1 activity at 10 uM treated after LPS challenge measured after 24 hrs by luciferase reporter gene assay relative to control
RAW264.7 = assay: Inhibition of LPS-induced NF-kappaB transcriptional activation expressed in mouse RAW264.7 cells assessed as NF-kappaB activity at 10 uM treated after LPS challenge measured after 24 hrs by luciferase reporter gene assay relative to control; assay type: cell-based
Procedure, shortened: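 RAW 264.7 cells, about 1 10^5 per well, were seeded 24 h before co-transfection (lipofectamine plus) with pAP-1-Luc or pNF-κB-Luc plus the pGL-hRluc internal control. At 48 h post-transfection, E. coli 0111:B4 LPS (100 ng/mL final) was added for 6 h. Compound in DMSO (10 µM final) was then added and cells were harvested 24 h later. Dual-luciferase readout: firefly/Renilla ratio expressed as multiples of the untreated control, mean SEM, n = 3. Paired Student's t-test.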

Structure (SMILES)	Activity [1]	luciferase ratio (RAW264.7)
C[C@@]12CC[C@@H]3[C@@](CC[C@H]4[C@@]3(C)CCC[C@@]4(C)C(=O)O)(CC(=O)O1)C2	2.38	0.2
CC1=C[C@@]2(CC#N)CC[C@H]3[C@@](C)(CCC[C@@]3(C)C(=O)O)[C@@H]2CC1	2.85	0.22
C[C@@]12CC[C@@H]3[C@@](CC[C@H]4[C@@]3(C)[C@@H](O)CC[C@@]4(C)C(=O)O)(C/C1=N\O)C2	3.52	0.13
CC1=CC[C@@H]2[C@](CC#N)(CC[C@H]3[C@@]2(C)CCC[C@@]3(C)C(=O)O)C1	2.22	0.18
C[C@@]12CC[C@@H]3[C@@](CC[C@H]4[C@@]3(C)CCC[C@@]4(C)C(=O)O)(CC(=O)N1)C2	3.19	0.15
C[C@@]12CC[C@@H]3[C@@](CC[C@H]4[C@@]3(C)CCC[C@@]4(C)C(=O)O)(C/C1=N\O)C2	4.87	0.15

Continued, in another order:

Activity [1]	Structure (SMILES)	luciferase ratio (RAW264.7)
2.98	C[C@@]12CC[C@@H]3[C@@](CC1=O)(C2)[C@@H](O)C[C@H]1[C@@]3(C)[C@@H](O)CC[C@@]1(C)C(=O)O	0.16
2.69	C[C@@]12CC[C@H]3[C@]4(C)CCC[C@@](C)(C(=O)O)[C@H]4C[C@H](O)[C@]3(C/C1=N\O)C2	0.16
3.37	C[C@@]12CC[C@@H]3[C@@](C/C1=N\O)(C2)[C@@H](O)C[C@H]1[C@@]3(C)[C@@H](O)CC[C@@]1(C)C(=O)O	0.26

Source: ChEMBL document CHEMBL1152520
